Screening data as filed in PubChem BioAssay.
XiGFP reactiv – X-chromosome reactivation activator. 0.055% of 360,000 active. AID 743238. activation, % at 7.58 µM. XiGFP mouse fibroblasts, % GFP-positive cells imaging, 3 d; cells co-treated with 5-aza-dC sensitizer; scaled so ellipticine positive control = 100%;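 active = mean normalized replicate activation at least 10% and every replicate at or above 10%; inconclusive = only one of the two criteria met; inactive = mean below 10% and not all replicates reach 10%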;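 also: 0% = median of on-plate neutral control wells and 100% = ellipticine 6 µM median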
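Material: XiGFP fibroblasts, SV40-immortalized; Buffer or medium: DMEM containing 5-aza-dC; Compound dosing: single point; Times: 3 days compound exposure.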
PGC1a acetyl inh – modulators of PGC1a acetylation; U2OS PGC1a acetylation, AlphaScreen anti-acetyl-lysine; with virally co-expressed GCN5 acetyltransferase; inhibition, % at 15.6 µM; 0.17% of 350,000 active; AID 651687;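 active = every replicate shows inhibition of at least 40%; inconclusive = mean inhibition at least 40% but some replicate below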;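 also: 0% = neutral control wells and 100% = positive control wells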
PAX8 inh HTS – PAX8 transcriptional activity inhibition; 1.2% of 360,000 active; inhibition, % at 12.6 µM; RMG-I TPO-luciferase reporter, SteadyGlo, 24 h;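 active = mean replicate inhibition at least 60% with every replicate also reaching 60%; inconclusive = only one of the two criteria is met; inactive = mean below 60% and not all replicates reaching 60%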;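 also: luciferase light reporting Pax8 driven TPO promoter activity; plate controls were median of neutral control wells for no effect and mitoxantrone controls for full effect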
GSIS activator – GLuc luminescence reporter in INS-1E cells, primary screen for activators of glucose-dependent secretion of insulin; activation, % at 16.6 µM; INS-1E GLuc reporter insulin secretion, 2-3 h; 0.61% of 370,000 active;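 active = lowest replicate activation of at least 40%, so every replicate reaches that level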;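 also: 0% = median of neutral control wells and 100% = median of IBMX positive control wells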
EWS-Fli inh – blocks EWS/Fli oncoprotein-driven transcription. A673 NR0B1-luciferase reporter, viability-normalised. inhibition, % at 12.6 µM. 0.67% of 350,000 active. AID 651661;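 active = mean inhibition of at least 50% after viability correction, with every replicate also passing that limit; inconclusive = mean reaches 50% but only one of two replicates passes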;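 also: firefly luciferase signal divided by Alamar Blue viability fluorescence both relative to DMSO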
AF4-AF9 inh – blocks AF4 peptide binding to human AF9. AlphaScreen, biotin-AF4 peptide binding to FLAG-AF9. inhibition, % at 10 µM. 0.47% of 350,000 active. AID 651704;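 active = every replicate reaching a set inhibition limit, whatever the replicate mean, cut at about 25% in these data; inconclusive = mean inhibition reaches that limit but some replicates miss it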;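 also: 0% = plate neutral control median and 100% = total signal loss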
Target sequence (P42568 whole entry, looked up): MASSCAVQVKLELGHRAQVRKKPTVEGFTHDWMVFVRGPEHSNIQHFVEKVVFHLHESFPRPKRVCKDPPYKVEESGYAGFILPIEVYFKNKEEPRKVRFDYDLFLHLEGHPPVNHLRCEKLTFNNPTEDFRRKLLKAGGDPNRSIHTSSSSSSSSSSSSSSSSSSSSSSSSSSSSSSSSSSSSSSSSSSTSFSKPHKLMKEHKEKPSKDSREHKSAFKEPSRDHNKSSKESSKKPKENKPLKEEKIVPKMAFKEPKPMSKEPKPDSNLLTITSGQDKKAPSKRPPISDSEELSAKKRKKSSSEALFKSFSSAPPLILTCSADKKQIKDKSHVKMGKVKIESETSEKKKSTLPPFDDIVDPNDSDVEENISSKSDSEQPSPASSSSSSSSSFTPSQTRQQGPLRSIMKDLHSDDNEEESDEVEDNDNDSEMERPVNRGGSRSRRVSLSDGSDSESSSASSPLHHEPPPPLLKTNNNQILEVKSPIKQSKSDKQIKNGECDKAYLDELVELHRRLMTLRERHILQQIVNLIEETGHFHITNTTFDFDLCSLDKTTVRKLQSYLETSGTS
The depositor's hits bear a star; ? = inconclusive; nt = no result shown; + = active, no number; ! = a repeat was not active. Hits are enriched below; roughly 2.1% of the tested compounds scored in any of these assays.

SMILES | XiGFP reactiv | PGC1a acetyl inh | PAX8 inh HTS | GSIS activator | EWS-Fli inh | AF4-AF9 inh
N#CC(C#N)=c1ccc2c(c1)N1C3=C(CCCC3)CC3CCCCC31N=2 (centres undefined) | nt | 12 | nt | nt | nt | nt
Cc1ccc(-c2ccc(=O)n(CCC(=O)N3CCN(c4ccccc4)CC3)n2)cc1 | 0 | -4 | 63* | -11 | -3 | 3
COc1ccc2c3c([nH]c2c1)[C@H](CO)N(C(=O)C1CC1)CC31CN(C(=O)NC(C)C)C1 | 0 | nt | -11 | 21 | -13 | 2
O=C(Nc1ccc(Cl)cc1)Nc1cccc(C(=O)O)c1 | 0 | 9 | 86* | -1 | 82* | -2
COc1ccc(CN/C(C)=C(/C#N)C(N)=O)cc1OC | nt | 5 | 8 | 65* | nt | nt
COc1cccc(-c2ccc3c(c2)[C@H]2[C@H](CCN2S(=O)(=O)c2ccccc2OC)[C@@H](CO)N3C)c1 | 0 | -8 | 92* | -12 | -5 | 0
O=C(c1ccccc1F)N1C[C@H]2O[C@@H](CNS(=O)(=O)c3ccccc3)CC[C@H]21 | nt | 0 | -7 | nt | -3 | 3
CCCNC(=O)N1[C@@H](CO)[C@@H](c2ccc(C3=CCCC3)cc2)[C@@H]1CNC(=O)CC | 0 | 5 | 3 | -2 | 0 | nt
CN(C)c1ccc(/C=N/NC(=O)Cn2nnc3ccccc32)cc1 | 0 | nt | -47 | -12 | nt | nt
CN(C)CCCn1c2c3ccccc3ccc2c2oc(=O)c3ccccc3c21 | 2 | -10 | 47 | 80* | ? | -16
c1cncc(CSc2ccc(-c3cccnc3)nn2)c1 | 0 | nt | -9 | -1 | -15 | 0
OC(c1ccccc1)(c1ccccc1)C1CCN(CCCOc2ccc(-c3ccncc3)cc2)CC1 | 1 | nt | 14 | -30 | 25 | nt
COc1cccc(NC(=O)C[C@@H]2CC[C@@H]3[C@@H](COc4ccc(NC(=O)C5CCCC5)cc4C(=O)N3C)O2)c1 | 0 | 4 | 1 | 5 | 36 | 0
COc1ccc(C2=NOC(C(=O)NO)C2)cc1OC1CCCC1 (centres undefined) | nt | nt | -42 | nt | 6 | 2
C[C@@H]1CN([C@@H](C)CO)S(=O)(=O)c2ccc(-c3ccc(F)cc3)cc2O[C@@H]1CN(C)C | 0 | -5 | nt | 12 | -4 | 0
O=c1c2ccccc2cnn1-c1nc2ccccc2[nH]1 | 0 | nt | 114* | 10 | 91* | 1
C[C@H]1CN([C@@H](C)CO)C(=O)c2cc(C#CCC3CCCC3)cnc2O[C@@H]1CN(C)S(=O)(=O)c1cccs1 | 0 | -5 | 67* | -24 | 6 | -7
O=C(O)CCCCCCCCc1cn(Cc2ccc(C(=O)c3ccccc3)cc2)nn1 | 0 | -3 | 24 | 15 | 54* | nt
COc1ccccc1C(=O)Nc1ccc2c(c1)C(=O)N(C)[C@H]1CC[C@@H](CC(=O)NCCc3ccncc3)O[C@@H]1CO2 | 0 | nt | 0 | -5 | 0 | -3
Cc1cccc(NC(=O)CN2C(=O)S/C(=C\C(=O)Nc3ccc(Cl)cc3)C2=O)c1 | 0 | -4 | -12 | 199* | nt | nt
Cc1ccc(CCC(=O)Nc2ccc(Cl)cc2)o1 | 6 | 72* | -25 | -9 | -28 | 3
CCN(C)C[C@@H]1Oc2cc(C#CCC3CCCC3)ccc2S(=O)(=O)N([C@@H](C)CO)C[C@H]1C | -1 | 6 | 18 | -7 | 9 | 1
N#C/C(=C/c1ccc(OCc2ccc(C(=O)O)cc2)c(Br)c1)c1cccc(F)c1 | 0 | 96* | -3 | 3 | 2 | 0
CCNC(=O)[C@H]1[C@H](CO)[C@H]2Cn3c(ccc(-c4cncnc4)c3=O)[C@H]2N1C(=O)c1ccccc1F | 0 | 6 | -8 | 11 | 4 | 2
CC(=O)Nc1ccc(NC(=O)c2nc(S(=O)(=O)Cc3cccc(C)c3)ncc2Cl)cc1 | 2 | nt | 91* | -3 | 61* | -3
SMILES | XiGFP reactiv | PGC1a acetyl inh | PAX8 inh HTS | GSIS activator | EWS-Fli inh | AF4-AF9 inh
COc1cc2nc(N(CCCN(C)C)C(=O)c3ccc(C(=O)c4ccccc4)cc3)sc2cc1OC | 0 | -4 | 14 | -32 | 12 | 28*
C[C@]12CC[C@@H]3c4ccc(O[C@@H]5O[C@H](C(=O)O)[C@@H](O)[C@H](O)[C@H]5O)cc4CC[C@H]3[C@@H]1C[C@@H](O)[C@@H]2O | 0 | 11 | -22 | 1 | -9 | -3
Cc1cc(-c2ccccc2)nc(N/N=C/c2ccc(O)cc2)n1 | 0 | 1 | -107 | 0 | -9 | 1
CC(C)[C@H](N)C(=O)N[C@H]1CCC2C3CC=C4C[C@@H](O)CC[C@]4(C)C3CC[C@@]21C (some centres undefined) | 0 | 0 | 29 | 28 | 53* | -1
O=C(Nc1ccc(C(F)(F)F)cc1)N1C[C@@H]2N[C@H](C1)C2c1ccc(/C=C/c2ccccc2)cc1 (some centres undefined) | 0 | 73*! | 90*! | + | 6 | -4
CCN1C(=O)C(CC(=O)Nc2ccc(OC)cc2)N(CCCN2CCN(c3ccc(OC)cc3)CC2)C1=S (centres undefined) | 0 | -6 | 13 | -18 | 6 | 28*
C[C@H]1CN([C@@H](C)CO)C(=O)c2cccc(NS(=O)(=O)c3ccc(Cl)cc3)c2O[C@H]1CN(C)Cc1ccc(-c2ccccc2)cc1 | -1 | 0 | 12 | nt | 5 | 2
C[C@@H]1CCCCO[C@H](CN(C)C(=O)C2CCCCC2)[C@H](C)CN([C@@H](C)CO)C(=O)c2cc(NS(=O)(=O)c3ccc(F)cc3)ccc2O1 | 0 | -2 | -2 | -27 | 0 | -1
C[C@@H]1CCCCO[C@H](CN(C)Cc2ccc(Cl)c(Cl)c2)[C@@H](C)CN([C@@H](C)CO)C(=O)c2cc(NC(=O)NC3CCCCC3)ccc2O1 | -1 | 11 | 70* | -21 | -1 | 1
COc1cccc(-c2ccc(C3[C@H]4CNC[C@@H]3N4Cc3ccc(F)cc3)cc2)c1 (some centres undefined) | 0 | -9 | -1 | -15 | 63*! | 0
Oc1c(Cl)cc(CN2CCOCC2)c2cccnc12 | 0 | ? | 103* | -33 | 37 | 35*
Cc1ccc(-c2cc3c(nn2)-c2ccccc2C3=O)cc1 | 0 | -5 | 79* | 10 | 84* | 3
CC(C)NC(=O)OC[C@H]1O[C@H](C#Cc2ccc(C(C)(C)C)cc2)C=C[C@H]1O | 0 | nt | 7 | 64* | 14 | 5
CCCN1[C@@H]2c3ccc(C4=CCCCC4)c(=O)n3C[C@H]1[C@H](CO)[C@H]2C(=O)N1CCOCC1 | 0 | nt | 2 | 1 | 0 | -29
COc1cc(C(C[N+](=O)[O-])c2c(N)n(C)c(=O)n(C)c2=O)ccc1O (centres undefined) | 0 | -36 | 25 | -35 | 34 | 0
Nc1c(C(=O)Nc2cccc(C(=O)O)c2)sc2nc3c(cc12)CCCC3 | 0 | 1 | 85* | 9 | 85* | -3
O=[N+]([O-])c1cccc(/C=N/n2c(-c3cccnc3)n[nH]c2=S)c1 | 0 | nt | -4 | 54* | nt | nt
c1ccc(CNc2c3ccccc3nc3ccccc23)cc1 | 0 | nt | 13 | -6 | 15 | 3
COc1ccc2c3c(n(C)c2c1)[C@@H](CO)N(Cc1ccccc1F)CC31CCN(C(=O)C2CCCC2)CC1 | 0 | nt | 12 | -9 | 27 | -3
